According to PMC5908246 (Cell reports, 2018):
“Also recorded” adds a separate entry of the source. Like-named read-outs stand apart in the source and are kept apart here. No end group written: not given here.

How the values were obtained:
[1] = molecular target: Med15 activator-binding domain 1 (ABD1) (S. cerevisiae (yeast)) (UniProt P19659); assay: ITC
[2] = molecular target: Gcn4 tAD (residues 1–134) labeled with Oregon Green 488 (S. cerevisiae) (UniProt P03069); assay: fluorescence polarisation
[3] = molecular target: Gcn4 N-terminal activation domain (nAD; residues 1–100) (S. cerevisiae) (UniProt P03069); assay: ITC
[4] = molecular target: Gcn4 cAD (residues 101–134) labeled with Oregon Green 488 (S. cerevisiae) (UniProt P03069); assay: fluorescence polarisation
Med15 ABD2 [5] = molecular target: T1, Med15 ABD2 (Saccharomyces cerevisiae, UniProt P19659); assay: ITC binding, Med15 ABD2; set-up: species or system S. cerevisiae; settings: 20 mM KH2PO4 (pH 7.5), 200 mM KCl, nAD 0.111 mM vs ABD2 1.60 mM, ABD2 0.224 mM vs cAD 2.35 mM, not measurable due to weak binding or low heats of binding
T1 sequence (P19659 277-368): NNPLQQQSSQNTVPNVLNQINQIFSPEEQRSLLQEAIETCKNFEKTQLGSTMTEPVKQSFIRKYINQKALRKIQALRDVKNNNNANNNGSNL

Med15 ABD3 [6] = molecular target: T2, Med15 ABD3 (Saccharomyces cerevisiae, UniProt P19659); assay: ITC binding, Med15 ABD3; set-up: species or system S. cerevisiae; settings: 20 mM KH2PO4 (pH 7.5), 200 mM KCl; for Kd: nAD 0.111 mM vs ABD3 1.12 mM, ABD3 0.236 mM vs cAD 2.35 mM, single binding site model
T2 sequence (P19659 484-651): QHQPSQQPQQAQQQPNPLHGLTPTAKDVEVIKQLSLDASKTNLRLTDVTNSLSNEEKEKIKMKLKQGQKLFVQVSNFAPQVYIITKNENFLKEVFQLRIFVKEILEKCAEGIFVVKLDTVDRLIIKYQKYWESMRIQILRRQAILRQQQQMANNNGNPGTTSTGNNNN
How it was run: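 ITC was run on a MicroCal ITC200 in 20 mM KH2PO4 (pH 7.5), 200 mM KCl. In one run, Gcn4 nAD in the cell (0.111 mM) was titrated with Med15 ABD3 from the syringe (1.12 mM). In the other, ABD3 in the cell (0.236 mM) was titrated with Gcn4 cAD (2.35 mM). Data were fitted with a single binding site model.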

Med15 ABD2 [7] = molecular target: T1, Med15 ABD2; assay: Fluorescence polarization binding, Med15 ABD2; set-up: species or system S. cerevisiae
How it was run: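 Gcn4 AD peptides (nAD, cAD, tAD) labelled with Oregon Green 488 were titrated with Med15 ABD2, giving 15 concentrations spanning 0–250 μM for tAD. Proteins were size-exclusion purified into 20 mM KH2PO4 (pH 7.5), 200 mM KCl. Polarization was measured on a Beacon 2000. Kd was fitted with a one-site total binding model including a nonspecific term and background.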

Med15 ABD1 [8] = molecular target: T3, Med15 ABD1 (Saccharomyces cerevisiae, UniProt P19659); assay: NMR competition: unlabeled cAD added to 15N-tAD + ABD1; format: binding, S. cerevisiae; settings: (1H,15N)-HSQC
T3 sequence (P19659 158-238 limits assumed): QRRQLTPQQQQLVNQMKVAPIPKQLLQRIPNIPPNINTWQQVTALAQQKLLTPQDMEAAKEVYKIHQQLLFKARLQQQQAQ

Med15 ABD1 [9] = molecular target: T3, Med15 ABD1; settings: ITC; 20 mM KH2PO4 (pH 7.5), 200 mM KCl; cAD; ref Brzovic et al., 2011; cited from earlier work
Med15 KIX = molecular target: T4, Med15 KIX (Saccharomyces cerevisiae, UniProt P19659); settings: FP; Oregon Green 488-labeled Gcn4 peptide; ref Herbig et al., 2010; cited from earlier work
T4 sequence (P19659 6-91): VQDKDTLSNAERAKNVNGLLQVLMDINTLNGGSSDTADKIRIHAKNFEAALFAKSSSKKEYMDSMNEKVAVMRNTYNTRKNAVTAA

Med15 ABD1 [10] = molecular target: T3, Med15 ABD1; settings: ref Brzovic et al., 2011; cited from earlier work
Med15 ABD1 [11] = molecular target: T3, Med15 ABD1; assay: ITC binding, Med15 ABD1; set-up: species or system S. cerevisiae; settings: 200 mM KCl
How it was run: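 ITC was run on a MicroCal ITC200 in 20 mM KH2PO4 (pH 7.5), 200 mM KCl. Med15 ABD1 in the cell (0.150 mM) was titrated with Gcn4 nAD from the syringe (1.50 mM). Thermodynamic parameters came from a single binding site model fit.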

Med15 ABD1 [12] = molecular target: T3, Med15 ABD1; assay: NMR secondary structure propensity upon binding ABD1; set-up: species or system S. cerevisiae; settings: bound to ABD1; backbone chemical shifts, ncSPC; 25°C
How it was run: (§1)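 ¹³C,¹⁵N-labelled Gcn4 nAD was titrated with unlabelled Med15 ABD at ~200 μM labelled sample. Bound-state assignments were checked by triple-resonance experiments. Secondary structure propensity came from backbone chemical shifts via ncSPC.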

Med15 ABD2 [13] = molecular target: T1, Med15 ABD2; assay: NMR secondary structure propensity upon binding ABD2; set-up: species or system S. cerevisiae; settings: bound to ABD2, saturating; backbone chemical shifts, ncSPC; 25°C
How it was run: as §1

[14] = test system: Med15 KIX domain (in KIX123); assay: EDC crosslinking-MS, KIX123-tAD, links to KIX; format: binding, S. cerevisiae; settings: EDC 7.5 mM, Sulfo-NHS 2 mM, 2 hr, room temperature; Gcn4 1–140
How it was run: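 Gcn4 AD and KIX123 were purified by size exclusion into PBS (pH 7.2) and cross-linked for 2 hr at room temperature. Samples were reduced (50 mM TCEP, 8 M urea, 37°C, 15 min), alkylated (15 mM iodoacetamide, dark, 37°C, 1 hr), diluted 10-fold in 100 mM ammonium bicarbonate and digested overnight at 37°C with trypsin (1:15 w/w). After C18 cleanup, peptides were run on an Orbitrap Elite with HCD and a 90 min 5–40% ACN gradient. pLink and Nexus searches used 5% FDR, and a crosslink required ≥4 consecutive b/y ions per peptide.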

Med15 ABD1 [15] = molecular target: T3, Med15 ABD1; settings: FP; Oregon Green 488-labeled Gcn4 peptide; ref Herbig et al., 2010; cited from earlier work
Med15 ABD2 [16] = molecular target: T1, Med15 ABD2; settings: FP; Oregon Green 488-labeled Gcn4 peptide; ref Herbig et al., 2010; cited from earlier work
Med15 ABD3 [17] = molecular target: T2, Med15 ABD3; settings: FP; Oregon Green 488-labeled Gcn4 peptide; ref Herbig et al., 2010; cited from earlier work
Med15 ABD123 [18] = molecular target: T5, Med15 ABD123 (Saccharomyces cerevisiae, UniProt P19659, DEL239-272/DEL373-483); settings: FP; Oregon Green 488-labeled Gcn4 peptide; ref Herbig et al., 2010; cited from earlier work
T5 sequence (P19659 with tags, fused parts or gaps DEL239-272/DEL373-483): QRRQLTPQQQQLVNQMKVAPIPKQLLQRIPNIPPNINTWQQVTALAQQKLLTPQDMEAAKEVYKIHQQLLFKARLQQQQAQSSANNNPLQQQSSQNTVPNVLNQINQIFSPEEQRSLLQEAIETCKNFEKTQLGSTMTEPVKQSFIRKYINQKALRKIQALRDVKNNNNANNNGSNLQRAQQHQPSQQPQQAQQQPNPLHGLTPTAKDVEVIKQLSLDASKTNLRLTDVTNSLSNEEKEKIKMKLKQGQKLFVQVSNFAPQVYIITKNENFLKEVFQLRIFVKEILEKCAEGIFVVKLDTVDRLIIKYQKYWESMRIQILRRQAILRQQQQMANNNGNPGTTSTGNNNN

Med15 ABD123 [19] = molecular target: T5, Med15 ABD123; assay: Fluorescence polarization binding, Med15 ABD123; set-up: species or system S. cerevisiae; settings: tAD binding to ABD123
How it was run: (§2)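 Gcn4 tAD peptide labelled with Oregon Green 488 was titrated with 15 Med15 concentrations spanning 0–250 μM (ABD123 or KIX123). Proteins were in 20 mM KH2PO4 (pH 7.5), 200 mM KCl. Polarization was read on a Beacon 2000. Kd came from non-linear regression to a one-site total binding model (Bmax·X/(Kd+X) + NS·X + background).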

Med15 KIX123 = assay: Fluorescence polarization binding, Med15 KIX123; set-up: species or system S. cerevisiae; settings: KIX123 vs ABD123
How it was run: as §2

individual Med15 ABDs = assay: ITC and/or FP binding to individual Med15 ABDs; set-up: species or system S. cerevisiae
How it was run: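 Med15 ABD and Gcn4 AD proteins came from E. coli BL21(DE3) RIL and were polished by size exclusion into 20 mM KH₂PO₄ (pH 7.5), 200 mM KCl; concentrations were set by UV-Vis. FP used Oregon Green 488-labelled Gcn4 peptides, with 15 Med15 concentrations (0–250 µM) against tAD and 0–225 µM ABD3 against cAD. FP data were fit to a one-site total binding model with a nonspecific term. ITC data were fit to a single-site model.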

Molecule: Gcn4 N-terminal activation domain (nAD; residues 1–100) (from UniProt P03069 1-100) (domain or fragment)
- Kd [1]: 10.8 µM
- dH [1]: 2.45 kcal/mol

Molecule: Med15 158–651 Δ239–272, Δ373–483 (ABD123) (from UniProt P19659 158-651) (domain or fragment)
- Kd [2]: 0.109 µM

Molecule: Med15 activator-binding domain 1 (ABD1) (from UniProt P19659 158-238) (domain or fragment)
- Kd [2]: 2.66 µM

Molecule: Med15 activator-binding domain 2 (ABD2; residues 277–368) (from UniProt P19659 277-368) (domain or fragment)
- Kd [2]: 19.5 µM

Molecule: Med15 activator-binding domain 3 (ABD3; Med15 484–651) (from UniProt P19659 484-651) (domain or fragment)
- Kd [3]: 23.9 µM
- dH [3]: 7.02 kcal/mol
- Kd [4]: 13.9 µM
- Kd [2]: 4.4 µM

Molecule: STDSTPMFEYENLEDNSKEWTSLFDNDIPVTTDD [cAD]
- Kd (Med15 ABD2 [5]): unable to measure
- Kd (Med15 ABD3 [6]): unable to measure
- weaker binding (cAD to ABD2) than the other pairwise interactions (Med15 ABD2 [7]): ~ 10 fold
- affinity for ABD2 (in words) (Med15 ABD2 [7]; compared with nAD or tAD): substantially weaker affinity
- competition with 15N-tAD for ABD1 (Med15 ABD1 [8]): cAD can compete off both cAD and nAD residues
- ΔS (Med15 ABD1 [9]): 4.58 cal/mol/deg
- Kd (Med15 KIX): neither nAD nor cAD showed detectable KIX binding; also recorded: unable to measure
- helical structure upon ABD1 binding, residues 117–125 (Med15 ABD1 [10]): adopt helical structure

B1: nAD: N-terminal activation domain of Gcn4, residues 1–100 (protein, UniProt P03069 1-100, looked up, fragment)
chain: MSEYQPSLFALNPMGFSPLDGSKSTNENVSASTSTAKPMVGQLIFDKFIKTEEDPIIKQDTPSNLDFDFALPQTATAPDAKTVLPIPELDDAVVESFFSS
- ΔH (Med15 ABD1 [11]; 20 mM KH2PO4 (pH 7.5), nAD): 2,454 ± 78 cal/mol
- ΔS (Med15 ABD1 [11]; 20 mM KH2PO4 (pH 7.5), nAD): 31.0 cal/mol/deg
- Kd (Med15 ABD1 [11]; Microcal ITC200, 20 mM KH2PO4 (pH 7.5), cell ABD1 0.150 mM, syringe nAD 1.50 mM, single binding site model): 10.8 ± 1.5 µM
- Kd (Med15 ABD2 [5]): unable to measure
- ΔH (Med15 ABD3 [6]): 7,015 ± 221 cal/mol
- Kd (Med15 ABD3 [6]): 23.9 ± 2 µM
- helical content of the other three nAD hydrophobic clusters (Med15 ABD1 [12]): < 20%
- helical content of C-terminal hydrophobic cluster (residues 94–98) (Med15 ABD2 [13]): ~ 25%
- crosslinks to Med15 KIX domain [14]: crosslinks extensively to Gcn4 in the large complex, mainly to nAD
- Kd (Med15 ABD1 [15]): 3.3 ± 0.5 µM
- Kd (Med15 ABD2 [16]): 21.8 ± 3.8 µM
- Kd (Med15 ABD3 [17]): 2.6 ± 0.4 µM
- Kd (Med15 KIX): neither nAD nor cAD showed detectable KIX binding; also recorded: unable to measure
- Kd (Med15 ABD123 [18]): 0.36 ± 0.02 µM

B2: tAD: tandem AD polypeptide, Gcn4 residues 1–134 (1–140 in crosslinking) (protein, UniProt P03069 1-134, looked up, fragment)
chain: MSEYQPSLFALNPMGFSPLDGSKSTNENVSASTSTAKPMVGQLIFDKFIKTEEDPIIKQDTPSNLDFDFALPQTATAPDAKTVLPIPELDDAVVESFFSSSTDSTPMFEYENLEDNSKEWTSLFDNDIPVTTDD
- higher affinity than the strongest piecemeal interaction (Med15 ABD123 [19]): about 20 fold
- increase of Gcn4 affinity by presence of KIX along with ABD1,2,3 (Med15 KIX123): ~ 30%
- affinity for individual ABDs (in words) (individual Med15 ABDs): affinity close to the stronger of the individual nAD or cAD interactions
